This is an account of results in ChEMBL document CHEMBL5661979, “Pharmacological inhibition of BMK1 suppresses tumor growth through promyelocytic leukemia protein” (Cancer Cell, 2010).

Usually IC50 stands for the point on the concentration scale where inhibition reaches its midpoint. In general, inhibition refers to the change of the read-out against control, counted positive when it falls. Usually Kd stands for the equilibrium constant for the complex coming apart. For orientation: AUC(0-inf) means the area under the concentration-time curve extrapolated to infinity. The low end stands for less exposure, the high end for more exposure.

Calls of active or inactive are those of the source. No cut-off for these calls is given here. A value given as a limit tells only on which side of the number the result lay.

Series [1] in a line: Inhibition of CDK5/PRKX/PRKY in human HeLa cells lysate pre incubated for 15 mins followed by ATP acyl phosphate probe addition and measured after 10 mins by LC-MS/MS analysis. Format: subcellular. In a few lines: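 KiNativ profiling in HeLa lysate (5 mg/mL total protein). Lysate incubated 15 min with inhibitor at 50, 10, 2, 0.8 or 0 μM. ATP or ADP acylphosphate probe then added (5 μM final) and reacted 10 min. Reaction stopped with urea and analysed by targeted MS, using up to four fragment ions per kinase peptide-probe conjugate. % inhibition taken against untreated lysate. Run in duplicate.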

Series [2] concerns the target Tyrosine-protein kinase Lyn (Homo sapiens, UniProt P07948). The series can be described thus: Inhibition of LYN in human HeLa cells lysate pre incubated for 15 mins followed by ATP acyl phosphate probe addition and measured after 10 mins by LC-MS/MS analysis. Format: subcellular.
Series [3] deals with Protein kinase C theta type (Homo sapiens, UniProt Q04759). The series can be described thus: Inhibition of PKCtheta in human HeLa cells lysate pre incubated for 15 mins followed by ATP acyl phosphate probe addition and measured after 10 mins by LC-MS/MS analysis. Format: subcellular.
For series [4], the target named is Ribosomal protein S6 kinase alpha-3 (Homo sapiens, UniProt P51812). In words: Inhibition of RSK2 in human HeLa cells lysate pre incubated for 15 mins followed by ATP acyl phosphate probe addition and measured after 10 mins by LC-MS/MS analysis. The class given is subcellular.
A further series has as its target SRSF protein kinase 1 (Homo sapiens, UniProt Q96SB4). The series can be described thus: Inhibition of SRPK1 in human HeLa cells lysate pre incubated for 15 mins followed by ATP acyl phosphate probe addition and measured after 10 mins by LC-MS/MS analysis. The class given is subcellular.
In series [5] the target is Calcium/calmodulin-dependent protein kinase type II subunit gamma (Homo sapiens, UniProt Q13555). The series can be described thus: Inhibition of CAMK2g in human HeLa cells lysate pre incubated for 15 mins followed by ADP acyl phosphate probe addition and measured after 10 mins by LC-MS/MS analysis. The class given is subcellular. In a few lines:
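KiNativ-type profiling in HeLa lysate (5 mg/mL total protein). Lysate preincubated 15 min with inhibitor at 50, 10, 2, 0.8 or 0 μM, then ATP or ADP acylphosphate probe added (5 μM final) for 10 min. Reaction stopped with urea and analysed by targeted MS, using up to four fragment ions per kinase peptide-probe conjugate. % inhibition calculated against untreated lysate. Duplicate reactions.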

Series [6] addresses MAP/microtubule affinity-regulating kinase 3 (Homo sapiens, UniProt P27448). The series can be described thus: Inhibition of MARK3 in human HeLa cells lysate at 50 uM pre incubated for 15 mins followed by ADP acyl phosphate probe addition and measured after 10 mins by LC-MS/MS analysis relative to control. Format: subcellular. The settings on record: time 25.0 min.
The target of series [7] is T1, Serine/threonine-protein kinase tousled-like 1 (Homo sapiens) (UniProt Q9UKI8).
T1 sequence (whole entry): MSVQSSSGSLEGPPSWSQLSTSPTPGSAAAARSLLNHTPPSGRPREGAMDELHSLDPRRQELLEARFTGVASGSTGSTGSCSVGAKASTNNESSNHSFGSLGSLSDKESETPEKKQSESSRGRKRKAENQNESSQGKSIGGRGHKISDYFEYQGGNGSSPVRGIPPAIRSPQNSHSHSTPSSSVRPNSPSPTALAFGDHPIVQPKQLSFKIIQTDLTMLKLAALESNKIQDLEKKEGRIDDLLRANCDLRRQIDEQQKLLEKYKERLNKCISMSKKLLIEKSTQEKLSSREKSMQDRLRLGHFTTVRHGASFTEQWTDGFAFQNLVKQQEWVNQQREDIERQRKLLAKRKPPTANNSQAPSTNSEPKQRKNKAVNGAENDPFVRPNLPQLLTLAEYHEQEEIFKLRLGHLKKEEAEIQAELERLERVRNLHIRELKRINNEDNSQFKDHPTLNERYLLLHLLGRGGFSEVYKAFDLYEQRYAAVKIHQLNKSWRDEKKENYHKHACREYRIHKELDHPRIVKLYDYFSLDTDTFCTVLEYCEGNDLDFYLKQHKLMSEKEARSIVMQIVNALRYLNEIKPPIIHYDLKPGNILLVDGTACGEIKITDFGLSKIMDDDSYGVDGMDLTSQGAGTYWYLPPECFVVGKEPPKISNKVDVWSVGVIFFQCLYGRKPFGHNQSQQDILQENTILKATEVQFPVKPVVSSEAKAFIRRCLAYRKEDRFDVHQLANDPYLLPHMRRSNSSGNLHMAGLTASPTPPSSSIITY
The series can be described thus: Inhibition of TLK1 in human HeLa cells lysate at 2 uM pre incubated for 15 mins followed by ADP acyl phosphate probe addition and measured after 10 mins by LC-MS/MS analysis relative to control. The class given is subcellular. As to conditions: time 25.0 min.

In series [8] the target is Serine/threonine-protein kinase LATS2 (Homo sapiens) (UniProt Q9NRM7). The series can be described thus: Inhibition of LATS2 in human HeLa cells lysate at 2 uM pre incubated for 15 mins followed by ADP acyl phosphate probe addition and measured after 10 mins by LC-MS/MS analysis relative to control. Format: subcellular. The settings on record: time 25.0 min.
A short description of series [9]: Inhibition of CK1g1/g2/g3 in human HeLa cells lysate at 2 uM pre incubated for 15 mins followed by ADP acyl phosphate probe addition and measured after 10 mins by LC-MS/MS analysis relative to control. The settings on record: 25 min, condition cancer.
Series [10] has as its target STE20-like serine/threonine-protein kinase (Homo sapiens, UniProt Q9H2G2). The series can be described thus: Inhibition of SLK in human HeLa cells lysate at 50 uM pre incubated for 15 mins followed by ATP acyl phosphate probe addition and measured after 10 mins by LC-MS/MS analysis relative to control. The class given is subcellular. The settings on record: time 25.0 min.

The target of series [11] is Serine/threonine-protein kinase MRCK beta (Homo sapiens, UniProt Q9Y5S2). In words: Inhibition of MRCKB in human HeLa cells lysate at 50 uM pre incubated for 15 mins followed by ATP acyl phosphate probe addition and measured after 10 mins by LC-MS/MS analysis relative to control. The class given is subcellular. The settings on record: time 25.0 min.
Series [12] has as its target Serine/threonine-protein kinase DCLK2 (Homo sapiens, UniProt Q8N568). In words: Binding affinity to DCAMKL2 (unknown origin) assessed as dissociation constant by ATP-competition binding assay.
A short description of series [13]: AUCinfinity in Sprague-Dawley rat at 1 mg/kg, iv measured up to 8 hrs by LC-MS/MS analysis. Format: ADME, organism-based. As to conditions: in vivo. Put shortly:
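Sprague-Dawley rats given one intravenous dose or one oral dose of 2 mg/kg. Plasma drug concentrations were followed over time, with samples taken out to 8 hr after dosing. PK parameters (clearance, volume of distribution, half-life, oral bioavailability, Cmax) were calculated from these concentration–time data.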

A short description of series [14]: Plasma concentration in Sprague-Dawley rat at 2 mg/kg, po measured after 8 hrs by LC-MS/MS analysis. Format: ADME, organism-based.
Another series concerns HeLa. In words: Antitumor activity against human HeLa cells xenografted in NOD/SCID mouse assessed as reduction tumor growth at 50 mg/kg, ip administered on day 7 post implantation measured after 28 days. The class given is functional, organism-based. As to conditions: time 21.0 day. Put shortly:
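HeLa cells (5×10^5, in DMEM) were injected s.c. into the right flank of 6-week-old Nod/Scid mice on day 0. Dosing was 50 mg/kg i.p. twice daily, starting on day 1, 7 or 14 and continuing to day 28; controls received carrier. 6 mice per treated group. Tumors were measured every 2–3 days.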
For orientation: A xenograft is tissue or cells of one species grown in another, often human tumour cells in immunodeficient mice.

Sequence of Protein kinase C theta type (Q04759 whole entry): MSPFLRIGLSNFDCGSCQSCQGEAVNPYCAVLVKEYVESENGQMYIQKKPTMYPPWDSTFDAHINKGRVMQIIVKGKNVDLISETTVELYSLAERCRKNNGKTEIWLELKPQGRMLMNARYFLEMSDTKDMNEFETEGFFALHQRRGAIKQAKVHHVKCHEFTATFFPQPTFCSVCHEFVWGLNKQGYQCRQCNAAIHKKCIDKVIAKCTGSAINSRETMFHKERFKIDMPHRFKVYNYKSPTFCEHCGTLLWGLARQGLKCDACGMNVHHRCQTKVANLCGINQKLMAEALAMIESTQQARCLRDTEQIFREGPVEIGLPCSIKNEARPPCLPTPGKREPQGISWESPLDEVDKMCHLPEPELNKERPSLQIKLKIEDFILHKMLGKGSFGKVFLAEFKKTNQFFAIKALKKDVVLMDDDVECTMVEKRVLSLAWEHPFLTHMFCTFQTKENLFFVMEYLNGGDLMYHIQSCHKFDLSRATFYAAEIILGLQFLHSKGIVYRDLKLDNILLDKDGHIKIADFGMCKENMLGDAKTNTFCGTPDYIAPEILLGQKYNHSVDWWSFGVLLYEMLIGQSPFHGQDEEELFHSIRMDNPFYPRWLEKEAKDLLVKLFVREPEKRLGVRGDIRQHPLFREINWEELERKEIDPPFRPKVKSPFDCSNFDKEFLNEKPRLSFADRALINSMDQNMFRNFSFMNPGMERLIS
Sequence of Serine/threonine-protein kinase LATS2 (Homo sapiens) (Q9NRM7 whole entry): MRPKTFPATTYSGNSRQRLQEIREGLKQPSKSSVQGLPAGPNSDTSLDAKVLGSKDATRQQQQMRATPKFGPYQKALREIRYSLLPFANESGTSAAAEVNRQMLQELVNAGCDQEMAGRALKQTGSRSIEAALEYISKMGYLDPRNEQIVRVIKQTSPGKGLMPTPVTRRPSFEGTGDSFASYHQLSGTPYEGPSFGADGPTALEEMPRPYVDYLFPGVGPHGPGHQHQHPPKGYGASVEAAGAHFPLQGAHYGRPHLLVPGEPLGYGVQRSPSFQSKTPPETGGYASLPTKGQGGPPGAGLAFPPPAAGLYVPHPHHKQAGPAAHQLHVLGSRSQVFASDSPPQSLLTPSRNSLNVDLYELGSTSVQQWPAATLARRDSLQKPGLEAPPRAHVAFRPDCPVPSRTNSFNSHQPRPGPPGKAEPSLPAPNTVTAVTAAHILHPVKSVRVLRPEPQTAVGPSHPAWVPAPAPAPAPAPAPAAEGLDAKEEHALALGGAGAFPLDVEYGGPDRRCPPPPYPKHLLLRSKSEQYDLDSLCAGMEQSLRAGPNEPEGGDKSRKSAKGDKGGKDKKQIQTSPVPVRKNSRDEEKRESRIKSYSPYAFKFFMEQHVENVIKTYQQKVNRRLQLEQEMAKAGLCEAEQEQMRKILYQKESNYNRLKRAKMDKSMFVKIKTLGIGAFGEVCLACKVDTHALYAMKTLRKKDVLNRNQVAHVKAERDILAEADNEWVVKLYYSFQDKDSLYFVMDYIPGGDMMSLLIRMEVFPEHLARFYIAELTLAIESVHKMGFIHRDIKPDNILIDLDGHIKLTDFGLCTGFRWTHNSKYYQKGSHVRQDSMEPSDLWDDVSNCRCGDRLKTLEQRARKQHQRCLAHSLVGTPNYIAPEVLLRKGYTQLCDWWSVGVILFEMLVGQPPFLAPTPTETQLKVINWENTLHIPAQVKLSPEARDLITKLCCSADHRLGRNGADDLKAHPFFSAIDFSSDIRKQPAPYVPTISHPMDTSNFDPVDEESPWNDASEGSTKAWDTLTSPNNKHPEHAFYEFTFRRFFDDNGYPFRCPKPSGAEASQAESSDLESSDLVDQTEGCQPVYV
Sequence of Tyrosine-protein kinase Lyn (P07948 whole entry): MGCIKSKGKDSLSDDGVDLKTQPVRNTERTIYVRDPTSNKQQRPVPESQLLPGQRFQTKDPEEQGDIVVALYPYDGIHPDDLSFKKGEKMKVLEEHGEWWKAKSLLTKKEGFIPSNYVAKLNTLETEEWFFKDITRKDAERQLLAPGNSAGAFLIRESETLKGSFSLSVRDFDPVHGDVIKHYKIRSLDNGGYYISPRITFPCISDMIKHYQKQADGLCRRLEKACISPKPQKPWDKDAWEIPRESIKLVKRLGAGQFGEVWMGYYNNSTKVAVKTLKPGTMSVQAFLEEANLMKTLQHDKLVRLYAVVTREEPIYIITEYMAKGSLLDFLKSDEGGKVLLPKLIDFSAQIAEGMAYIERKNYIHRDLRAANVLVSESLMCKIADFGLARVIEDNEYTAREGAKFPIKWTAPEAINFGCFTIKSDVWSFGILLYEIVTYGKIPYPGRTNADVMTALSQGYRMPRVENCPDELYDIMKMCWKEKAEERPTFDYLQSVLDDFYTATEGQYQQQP
Sequence of Serine/threonine-protein kinase DCLK2 (Q8N568 whole entry): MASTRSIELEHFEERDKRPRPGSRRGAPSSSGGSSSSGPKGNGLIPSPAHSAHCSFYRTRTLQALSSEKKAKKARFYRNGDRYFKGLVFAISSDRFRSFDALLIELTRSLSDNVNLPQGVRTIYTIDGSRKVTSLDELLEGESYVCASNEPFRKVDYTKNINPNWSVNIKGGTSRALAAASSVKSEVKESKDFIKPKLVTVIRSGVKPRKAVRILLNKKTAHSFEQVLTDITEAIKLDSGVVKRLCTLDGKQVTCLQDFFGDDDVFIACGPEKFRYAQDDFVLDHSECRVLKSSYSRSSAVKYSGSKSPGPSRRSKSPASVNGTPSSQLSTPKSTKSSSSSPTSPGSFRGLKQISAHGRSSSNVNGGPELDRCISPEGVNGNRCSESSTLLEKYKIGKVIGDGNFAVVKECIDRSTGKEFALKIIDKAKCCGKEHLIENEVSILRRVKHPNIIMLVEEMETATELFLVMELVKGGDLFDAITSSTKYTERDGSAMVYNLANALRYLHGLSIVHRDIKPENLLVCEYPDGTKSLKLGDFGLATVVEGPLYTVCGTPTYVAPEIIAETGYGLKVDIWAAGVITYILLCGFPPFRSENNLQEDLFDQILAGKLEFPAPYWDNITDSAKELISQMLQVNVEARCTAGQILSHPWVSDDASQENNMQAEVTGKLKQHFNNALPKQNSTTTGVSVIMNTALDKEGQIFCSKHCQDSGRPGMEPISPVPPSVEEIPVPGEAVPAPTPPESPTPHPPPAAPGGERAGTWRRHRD
Sequence of MAP/microtubule affinity-regulating kinase 3 (P27448 whole entry, looked up): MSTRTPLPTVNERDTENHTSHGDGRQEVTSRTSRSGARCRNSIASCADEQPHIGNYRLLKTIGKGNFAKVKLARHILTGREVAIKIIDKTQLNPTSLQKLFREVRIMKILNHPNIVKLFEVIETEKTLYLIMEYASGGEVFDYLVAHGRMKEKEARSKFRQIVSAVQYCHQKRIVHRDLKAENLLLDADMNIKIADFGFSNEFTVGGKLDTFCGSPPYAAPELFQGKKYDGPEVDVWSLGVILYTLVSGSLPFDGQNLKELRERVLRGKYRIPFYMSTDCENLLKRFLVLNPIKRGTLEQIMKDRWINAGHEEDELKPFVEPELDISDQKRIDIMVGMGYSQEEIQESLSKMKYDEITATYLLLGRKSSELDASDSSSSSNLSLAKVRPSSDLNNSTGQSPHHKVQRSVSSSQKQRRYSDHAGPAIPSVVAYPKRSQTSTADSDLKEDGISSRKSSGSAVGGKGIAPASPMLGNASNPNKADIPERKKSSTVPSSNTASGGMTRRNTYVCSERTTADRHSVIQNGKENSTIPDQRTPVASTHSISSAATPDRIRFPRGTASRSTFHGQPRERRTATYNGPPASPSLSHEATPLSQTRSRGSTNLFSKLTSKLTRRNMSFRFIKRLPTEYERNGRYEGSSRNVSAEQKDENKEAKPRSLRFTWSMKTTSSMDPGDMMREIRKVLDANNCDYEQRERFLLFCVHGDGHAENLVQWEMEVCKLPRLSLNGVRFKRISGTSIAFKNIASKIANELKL
Sequence of SRSF protein kinase 1 (Q96SB4 whole entry): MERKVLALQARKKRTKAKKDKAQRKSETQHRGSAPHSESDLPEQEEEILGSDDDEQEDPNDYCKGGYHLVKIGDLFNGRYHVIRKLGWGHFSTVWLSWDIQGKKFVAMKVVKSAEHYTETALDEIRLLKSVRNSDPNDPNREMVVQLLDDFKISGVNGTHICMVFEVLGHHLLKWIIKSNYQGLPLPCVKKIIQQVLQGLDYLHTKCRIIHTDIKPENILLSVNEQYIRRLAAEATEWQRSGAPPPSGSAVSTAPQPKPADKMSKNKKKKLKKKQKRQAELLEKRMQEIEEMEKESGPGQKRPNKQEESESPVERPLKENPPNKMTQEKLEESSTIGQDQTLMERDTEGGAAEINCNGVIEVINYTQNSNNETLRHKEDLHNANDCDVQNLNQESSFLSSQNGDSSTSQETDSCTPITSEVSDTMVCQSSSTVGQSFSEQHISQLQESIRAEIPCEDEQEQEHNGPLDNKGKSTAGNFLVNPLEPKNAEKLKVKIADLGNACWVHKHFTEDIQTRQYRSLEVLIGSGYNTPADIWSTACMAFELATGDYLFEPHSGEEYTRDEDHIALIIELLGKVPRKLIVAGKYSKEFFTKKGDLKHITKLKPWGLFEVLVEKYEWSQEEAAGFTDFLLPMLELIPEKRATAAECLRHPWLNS
Sequence of Calcium/calmodulin-dependent protein kinase type II subunit gamma (Q13555 whole entry, the tested form may be a part): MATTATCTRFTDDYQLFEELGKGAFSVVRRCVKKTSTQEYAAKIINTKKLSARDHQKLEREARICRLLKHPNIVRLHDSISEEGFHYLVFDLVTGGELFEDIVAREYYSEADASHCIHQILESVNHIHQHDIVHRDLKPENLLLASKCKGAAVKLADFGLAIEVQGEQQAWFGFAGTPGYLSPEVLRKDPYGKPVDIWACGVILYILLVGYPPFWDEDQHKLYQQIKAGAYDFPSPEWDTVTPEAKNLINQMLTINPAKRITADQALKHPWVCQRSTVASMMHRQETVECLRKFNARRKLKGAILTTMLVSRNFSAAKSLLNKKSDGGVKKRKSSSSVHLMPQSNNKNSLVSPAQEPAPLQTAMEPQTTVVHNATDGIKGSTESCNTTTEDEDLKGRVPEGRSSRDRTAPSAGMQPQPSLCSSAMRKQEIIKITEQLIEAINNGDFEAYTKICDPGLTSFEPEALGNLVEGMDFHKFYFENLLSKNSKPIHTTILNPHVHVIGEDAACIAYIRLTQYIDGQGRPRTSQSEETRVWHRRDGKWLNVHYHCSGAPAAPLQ

With `CCOc1cc(N2CCC(O)CC2)ccc1Nc1ncc2c(n1)N(C)c1ccccc1C(=O)N2C`, the 50% inhibitory concentration (IC50) (in [1]; in series [2]; in [3]; in [4]; against SRSF protein kinase 1; in series [5]) was above 50 µM each time. The inhibition in series [6] was -3.3%; in [7], 7.3%; in series [8], -4%; in [10], 5.7%; in series [11] it was -5%. In [9], the inhibition at 2 µM is 61.7%. In addition, the Kd in [12] was 0.19 µM. This compound yielded an AUC(0-inf) in series [13] of 1.39 µM·h. For the same compound, in series [14], the concentration at 8 h came to 34 nM. Besides, in the series on HeLa, the outcome was Active.
